Experimental findings from PubChem BioAssay are described below.

Each structure is given as a SMILES string. Active and inactive are the calls of the source.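 Rule for the calls, unless noted: active = viability at or under a set limit in both replicates, limit being median viability minus 3 SD (cut at about 48% in these data, passing the limit was not always enough); inconclusive = at or under the limit in just one replicate; inactive = at or above the limit in both replicates.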

Experiment [1] is described as follows: reducers of endogenous Her2 protein level, primary screen, SKBR3 breast tumor cells, AlphaScreen, ATP viability (AID 461;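 active = Her2 level under about 52% in both replicate screens, with viability over 70% of control, limit read from the data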;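 for Her2 level: lower value means less Her2 protein in the cells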;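 for viability: percent of carrier control wells set as 100% viability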). Particulars: 18-24 h, measured here: SKBR3 viability, ATP luminescence, at 10 µM. Background: In Alpha technology, singlet oxygen from a donor bead excites a nearby acceptor bead.
Experiment [2] has as its target Receptor tyrosine-protein kinase erbB-2 (Homo sapiens) (UniProt P04626). The experiment is described as above. The conditions noted are these: 18-24 h, at 10 µM, stronger effect = lower value.
Experiment [3] in a line: SK-BR-3 cell growth inhibitors, pilot screen, 24 h, human (AID 572;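 active = viability at or below 10% of carrier control in both of two separate runs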;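 note: compound exposure lasted between 18 and 24 h rather than exactly 24 h; 100% = carrier-treated control wells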). The conditions noted are these: SK-BR-3 viability, CellTiter-Glo luminescence, at 10 µM, stronger effect = lower value. In general terms: Cellular ATP, detected with luciferase, serves as a proxy for viable cell number.
Experiment [4] can be described thus: HUVEC growth inhibition – cell-based, human, primary screen (AID 575;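 active = viability at or below 30% in both replicate assays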;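 note: 100% = median of untreated cell wells with 0.1% DMSO on each plate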). Particulars: HUVEC proliferation, CellTiter-Glo luminescence, 72 h; at 10 µM; stronger effect = lower value. The essentials: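 Assay system: primary human umbilical vein endothelial cells / Buffer or medium: endothelial basal medium with 2% FBS plus growth supplements / Compound dosing: one dose, 10 µM final, 0.1% DMSO / Timing: 72 h treatment at 37 °C / Signal: CTG luminescence / Benchmarks: 32 DMSO-only cell-control wells (high), 32 MePR drug-control wells (low) per plate / Plate: collagen-coated 384-well format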

Experiment [5] can be described thus: growth inhibitors of H69AR lung tumor, primary screen, human, duplicate replicates (AID 580).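 Note: 100% = mean luminescence of untreated wells and 0% = no signal.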 Particulars: H69AR lung tumor cells viability, ATP luminescence, 72 h; at 10 µM; stronger effect = lower value.
A short description of experiment [6]: reversal of MRP1-mediated doxorubicin resistance, pilot screen, H69AR cells, doxorubicin co-treatment (AID 601;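 active = viability loss from added drug above about 55%, and viability with drug at most 40%, in both replicates, limit read from the data, passing the limit was not always enough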). Particulars: CellTiter-Glo, 72 h, at 10 µM; for differential viability (reversal): stronger effect = higher value.
Experiment [7] can be described thus: 384-well plate pilot, post-Golgi transport modulator project, inhibition of yeast transport mutant growth (AID 636; in the data active = inhibition above about 31%). The conditions noted are these: absorbance 615 nm, about 18 h, stronger effect = higher value.
A short description of experiment [8]: growth suppression of yeast trafficking mutant, preliminary HTS, modulators of trafficking downstream of Golgi apparatus project, 1536-format plate, OD 615 nm (AID 637; in the data active = inhibition above about 30%). Particulars: yeast transport mutant growth, absorbance 615 nm, 18 h; stronger effect = higher value.
Where [9] appears, read: H69AR cells + 2 uM doxorubicin, measured here: viability with 2 uM doxorubicin, stronger effect = lower value.
Setting [10] is: H69AR cells, compound alone cytotoxicity.

Receptor tyrosine-protein kinase erbB-2 (Homo sapiens), sequence (P04626 whole entry, looked up): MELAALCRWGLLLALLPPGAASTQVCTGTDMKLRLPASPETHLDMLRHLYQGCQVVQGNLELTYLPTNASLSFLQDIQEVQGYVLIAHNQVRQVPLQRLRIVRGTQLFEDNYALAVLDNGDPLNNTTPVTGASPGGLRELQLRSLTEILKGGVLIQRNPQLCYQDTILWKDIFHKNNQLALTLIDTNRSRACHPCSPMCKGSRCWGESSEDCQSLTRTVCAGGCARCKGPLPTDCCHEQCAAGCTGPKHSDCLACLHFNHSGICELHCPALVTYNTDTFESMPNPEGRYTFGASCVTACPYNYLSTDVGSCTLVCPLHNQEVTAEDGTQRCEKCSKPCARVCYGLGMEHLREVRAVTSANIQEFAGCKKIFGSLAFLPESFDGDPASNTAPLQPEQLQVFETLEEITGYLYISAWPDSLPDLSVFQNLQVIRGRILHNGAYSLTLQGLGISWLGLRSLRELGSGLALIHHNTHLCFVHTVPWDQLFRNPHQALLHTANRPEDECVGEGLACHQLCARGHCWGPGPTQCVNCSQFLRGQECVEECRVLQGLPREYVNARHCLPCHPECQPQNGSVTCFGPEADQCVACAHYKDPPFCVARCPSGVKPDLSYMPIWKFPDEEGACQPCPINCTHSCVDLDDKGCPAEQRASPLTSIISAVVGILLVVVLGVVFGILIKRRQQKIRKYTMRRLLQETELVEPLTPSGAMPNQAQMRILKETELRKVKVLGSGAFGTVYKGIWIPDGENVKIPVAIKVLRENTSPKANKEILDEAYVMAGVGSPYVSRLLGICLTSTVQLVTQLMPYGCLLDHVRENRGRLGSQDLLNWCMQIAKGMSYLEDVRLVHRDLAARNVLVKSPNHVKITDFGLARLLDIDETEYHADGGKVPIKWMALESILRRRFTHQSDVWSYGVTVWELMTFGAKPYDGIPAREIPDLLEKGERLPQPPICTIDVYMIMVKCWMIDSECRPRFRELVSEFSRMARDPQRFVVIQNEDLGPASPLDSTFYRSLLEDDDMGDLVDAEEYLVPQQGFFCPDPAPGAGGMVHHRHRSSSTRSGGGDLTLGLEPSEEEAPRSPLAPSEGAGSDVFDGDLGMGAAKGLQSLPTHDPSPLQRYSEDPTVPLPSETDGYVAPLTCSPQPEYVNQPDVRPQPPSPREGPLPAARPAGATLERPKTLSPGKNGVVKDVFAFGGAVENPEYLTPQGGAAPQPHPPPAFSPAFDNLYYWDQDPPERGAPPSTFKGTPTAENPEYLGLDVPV

As usually defined, the viability is a read-out of living cells in per cent, often relative to untreated cells. One may read the inhibition as the change of the read-out against control, counted positive when it falls. Take `Cc1cccc(-c2nnn(CC/C(N)=N/O)n2)c1`: the viability in experiment [1] is 85%; in experiment [3] it was 85% (inactive); in experiment [4], 85.3% (inactive); in experiment [5] it was 104% (inactive); in experiment [6] (setting [9]) it was 105%; in experiment [6] (setting [10]), 104%. Moreover, the Her2 level in experiment [2] was 84.5% (inactive). The differential viability (reversal) in experiment [6] (H69AR cells + 2 uM doxorubicin) is -1.3% (inactive). The inhibition in experiment [7] was -2.53% (inactive); in experiment [8], -0.16% (inactive).

For `COC(=O)c1cn(C(=O)OC)c2ccccc12`, the viability in experiment [1] is 96.5%; in experiment [3], 96.5% (inactive); in experiment [4] it was 85.1% (inactive); in experiment [5], 87.7% (inactive); in experiment [6] (setting [9]) it was 88.3%; in experiment [6] (setting [10]), 87.7%. The Her2 level in experiment [2] is 102% (inactive). In addition, the differential viability (reversal) in experiment [6] (H69AR cells + 2 uM doxorubicin) was -0.61% (inactive). The values for the inhibition in experiment [7] and in experiment [8] were -4.87% (inactive) and 4.1% (inactive), respectively.

Consider `CC(=O)c1c(C)oc2ccc(NS(=O)(=O)c3ccc(O)c(C(=O)O)c3)cc12`, for which the viability in experiment [1] is 92%; in experiment [3], 92% (inactive); in experiment [4], 105% (inactive); in experiment [5], 94% (inactive); in experiment [6] (setting [9]), 90.9%; in experiment [6] (setting [10]), 94%. Moreover, the Her2 level in experiment [2] is 78.5% (inactive). Besides, the differential viability (reversal) in experiment [6] (H69AR cells + 2 uM doxorubicin) is 3.09% (inactive). The inhibition is -6.22% (inactive) in experiment [7] and 0.79% (inactive) in experiment [8].

As to `O=C(CSCc1cccc(F)c1)N1CCN(c2ccccc2)CC1`, the viability in experiment [1] is 92%; in experiment [3], 92% (inactive); in experiment [4], 91% (inactive); in experiment [5], 101% (inactive); in experiment [6] (setting [9]) it was 96%; in experiment [6] (setting [10]), 101%. Also, the Her2 level in experiment [2] is 93.5% (inactive). Further, the differential viability (reversal) in experiment [6] (H69AR cells + 2 uM doxorubicin) was 5.28% (inactive). For the same compound, the results for the inhibition in experiment [7] and in experiment [8] were -5% (inactive) and -4.67% (inactive), respectively.

Regarding `COc1ccc(C(=O)OCC(=O)NCc2ccco2)cc1OC`, the viability in experiment [1] was 110%; in experiment [3] it was 110% (inactive); in experiment [4], 102% (inactive); in experiment [5], 78.4% (inactive); in experiment [6] (setting [9]), 82.1%; in experiment [6] (setting [10]) it was 78.4%. The Her2 level in experiment [2] is 89.5% (inactive). Also, the differential viability (reversal) in experiment [6] (H69AR cells + 2 uM doxorubicin) was -3.74% (inactive). Moreover, the figures for the inhibition in experiment [7] and in experiment [8] were -1.95% (inactive) and -6.23% (inactive), respectively.

As for `CSc1ccc(Cn2nnc(C(=O)NCc3ccccc3)c2N)cc1`, the viability in experiment [1] was 96.5%; in experiment [3], 96.5% (inactive); in experiment [4] it was 76.4% (inactive); in experiment [5], 103% (inactive); in experiment [6] (setting [9]) it was 103%; in experiment [6] (setting [10]), 103%. For the same compound, the Her2 level in experiment [2] was 91.5% (inactive). Further, the differential viability (reversal) in experiment [6] (H69AR cells + 2 uM doxorubicin) is 0.465% (inactive). Also, the inhibition is -1.87% (inactive) in experiment [7] and 0.16% (inactive) in experiment [8].

Consider `CSc1nc(N2CCOCC2)c2ccccc2n1`, for which the viability in experiment [1] was 110%; in experiment [3], 110% (inactive); in experiment [4], 93.7% (inactive); in experiment [5], 94.6% (inactive); in experiment [6] (setting [9]), 87%; in experiment [6] (setting [10]), 94.6%. The Her2 level in experiment [2] was 100% (inactive). The differential viability (reversal) in experiment [6] (H69AR cells + 2 uM doxorubicin) was 7.67% (inactive). Also, the inhibition was -2.27% (inactive) in experiment [7] and -7.87% (inactive) in experiment [8].

`CCCCCn1c(CN2CCN(C(=O)OCC)CC2)nc2c1c(=O)[nH]c(=O)n2C`: the viability in experiment [1] was 82%; in experiment [3], 82% (inactive); in experiment [4] it was 88.9% (inactive); in experiment [5] it was 98.5% (inactive); in experiment [6] (setting [9]), 82.7%; in experiment [6] (setting [10]), 98.5%. In addition, the Her2 level in experiment [2] is 94.5% (inactive). For the same compound, the differential viability (reversal) in experiment [6] (H69AR cells + 2 uM doxorubicin) was 15.8% (inactive). Moreover, the inhibition in experiment [7] is -0.67% (inactive); in experiment [8], 0.16% (inactive).

`COC(=O)c1ccccc1NC(=O)c1ccc(COc2ccccc2)o1`: the viability in experiment [1] is 71.5%; in experiment [3], 71.5% (inactive); in experiment [4], 94.6% (inactive); in experiment [5], 98.3% (inactive); in experiment [6] (setting [9]) it was 97.6%; in experiment [6] (setting [10]), 98.3%. Also, in experiment [2], the Her2 level is 106% (inactive). For the same compound, in experiment [6] (H69AR cells + 2 uM doxorubicin), the differential viability (reversal) was 0.68% (inactive). Also, the inhibition was -6.13% (inactive) in experiment [7] and -4.1% (inactive) in experiment [8].

For the compound `Cn1c(=O)oc2cc(S(=O)(=O)NCCC(=O)N3CCc4ccccc4C3)ccc21`, the viability was 102% in experiment [1]; 102% (inactive) in experiment [3]; 96.6% (inactive) in experiment [4]; 99.3% (inactive) in experiment [5]; 91.6% in experiment [6] (setting [9]); 99.3% in experiment [6] (setting [10]). Also, the Her2 level in experiment [2] was 87.5% (inactive). Besides, the differential viability (reversal) in experiment [6] (H69AR cells + 2 uM doxorubicin) is 7.68% (inactive). Also, the values for the inhibition in experiment [7] and in experiment [8] were -8.36% (inactive) and 6.19% (inactive), respectively.

As for `Cc1ccc(-c2nnc(N(C)C(=O)c3ccccn3)s2)cn1`, the viability is 133% in experiment [1]; 133% (inactive) in experiment [3]; 90.9% (inactive) in experiment [4]; 103% (inactive) in experiment [5]; 82.3% in experiment [6] (setting [9]); 103% in experiment [6] (setting [10]). Besides, the Her2 level in experiment [2] was 94.5% (inactive). Besides, in experiment [6] (H69AR cells + 2 uM doxorubicin), the differential viability (reversal) was 20.9% (inactive). The inhibition in experiment [7] is -6.85% (inactive); in experiment [8], -4.6% (inactive).

For `CC1=C(n2nnc3ccccc32)C(c2ccccc2)C(C#N)=C(N)O1` (stereo not given), the viability in experiment [1] is 72%; in experiment [3], 72% (inactive); in experiment [4], 82.8% (inactive); in experiment [5], 83.8% (inactive); in experiment [6] (setting [9]) it was 81.9%; in experiment [6] (setting [10]) it was 83.8%. Besides, in experiment [2], the Her2 level is 73% (inactive). Further, in experiment [6] (H69AR cells + 2 uM doxorubicin), the differential viability (reversal) is 1.96% (inactive). Besides, the inhibition is -3.9% (inactive) in experiment [7] and -4.1% (inactive) in experiment [8].

Take `COc1ccc(NC2c3ncccc3C(=O)N2Cc2ccccc2)c(OC)c1` (stereo not given): the viability was 101% in experiment [1]; 101% (inactive) in experiment [3]; 93.8% (inactive) in experiment [4]; 95.8% (inactive) in experiment [5]; 91.5% in experiment [6] (setting [9]); 95.8% in experiment [6] (setting [10]). In addition, in experiment [2], the Her2 level was 85.5% (inactive). Moreover, in experiment [6] (H69AR cells + 2 uM doxorubicin), the differential viability (reversal) is 4.3% (inactive). Further, the inhibition in experiment [7] is -1.56% (inactive); in experiment [8], 1.75% (inactive).

`COc1ccc(-n2c(SCC(=O)c3c(N)n(C)c(=O)n(C)c3=O)nc3ccccc32)cc1`: the viability in experiment [1] is 105%; in experiment [3], 105% (inactive); in experiment [4], 90% (inactive); in experiment [5], 98.5% (inactive); in experiment [6] (setting [9]) it was 86%; in experiment [6] (setting [10]), 98.5%. The Her2 level in experiment [2] was 71.5% (inactive). In addition, the differential viability (reversal) in experiment [6] (H69AR cells + 2 uM doxorubicin) was 12.6% (inactive). In addition, the values for the inhibition in experiment [7] and in experiment [8] were -4.73% (inactive) and 1.9% (inactive), respectively.

As to `CCN(CC)CCCC1(CN)OCCc2ccccc21` (stereo not given), the viability in experiment [1] is 98.5%; in experiment [3] it was 98.5% (inactive); in experiment [4] it was 93.3% (inactive); in experiment [5], 83.8% (inactive); in experiment [6] (setting [9]), 103%; in experiment [6] (setting [10]), 83.8%. Also, in experiment [2], the Her2 level was 88.5% (inactive). Also, the differential viability (reversal) in experiment [6] (H69AR cells + 2 uM doxorubicin) is -18.9% (inactive). Moreover, the inhibition in experiment [7] was -0.39% (inactive); in experiment [8], 23.8% (inactive).

Turning to `CC1=C(C(=O)NCc2ccco2)C2(CCC(C)CC2)OC1=O` (stereo not given), the viability in experiment [1] was 89.5%; in experiment [3], 89.5% (inactive); in experiment [4], 94% (inactive); in experiment [5], 84% (inactive); in experiment [6] (setting [9]) it was 84.8%; in experiment [6] (setting [10]), 84%. In experiment [2], the Her2 level is 100% (inactive). In addition, the differential viability (reversal) in experiment [6] (H69AR cells + 2 uM doxorubicin) was -0.86% (inactive). Moreover, the inhibition was -4% (inactive) in experiment [7] and -5.74% (inactive) in experiment [8].
